Measurements published in BindingDB's records for doi:10.1021/acsmedchemlett.8b00442 (University of Helsinki, 2018).
pIC50: −log10 of the molar value.

Target: T1, Phosphatidylserine lipase ABHD16A (Homo sapiens, UniProt O95870)
T1 sequence (O95870 whole entry): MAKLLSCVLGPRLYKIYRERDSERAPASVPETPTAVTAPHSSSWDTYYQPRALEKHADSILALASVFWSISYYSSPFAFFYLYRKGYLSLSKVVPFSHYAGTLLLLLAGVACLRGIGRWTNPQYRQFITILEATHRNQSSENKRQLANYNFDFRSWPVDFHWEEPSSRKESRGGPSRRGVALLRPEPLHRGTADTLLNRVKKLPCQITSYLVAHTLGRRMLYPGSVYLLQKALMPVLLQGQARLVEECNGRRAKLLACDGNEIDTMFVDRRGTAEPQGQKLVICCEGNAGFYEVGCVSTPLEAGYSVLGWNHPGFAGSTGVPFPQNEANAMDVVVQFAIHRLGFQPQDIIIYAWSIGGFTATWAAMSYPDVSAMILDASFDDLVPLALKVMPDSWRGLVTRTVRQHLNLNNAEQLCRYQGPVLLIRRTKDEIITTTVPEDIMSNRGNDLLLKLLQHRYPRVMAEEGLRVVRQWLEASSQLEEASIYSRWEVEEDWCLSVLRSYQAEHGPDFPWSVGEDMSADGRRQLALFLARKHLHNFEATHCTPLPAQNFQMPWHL
Assay: Inhibition of ABHD16A (unknown origin)
Outline: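 Lysates of HEK293 cells transiently overexpressing human ABHD16A were pretreated for 30 min with DMSO (control) or inhibitor. 1-LG substrate (25 µM final) was then added, and liberated glycerol was measured. Screening was at 10 µM as % control activity (n=2-3). Dose-response used 0.1-100 µM, duplicate wells from two independent experiments, giving IC50.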

Question: `COc1nn(-c2ccc(F)cc2)c(=O)o1` was tested. Which pIC50 did it give?
Answer: 7.49
